# Source: ChEMBL document CHEMBL4834428
# Activity calls are given as the source filed them. The rule behind the calls is not given here.
# Experiments:
# [1] = molecular target: T1, NAD-dependent protein deacetylase sirtuin-1 (Homo sapiens) (UniProt Q96EB6); test: Binding affinity to His6-tagged SIRT1 (unknown origin) expressed in Escherichia coli BL21 (DE3) assessed as increase in thermal stability at 0.1 mM and 41.5 degreeC using H3K18Ac peptide as substrate incubated for 10 mins in presence of NAD+ by SYPRO orange thermal shift assay
# T1 sequence (whole entry): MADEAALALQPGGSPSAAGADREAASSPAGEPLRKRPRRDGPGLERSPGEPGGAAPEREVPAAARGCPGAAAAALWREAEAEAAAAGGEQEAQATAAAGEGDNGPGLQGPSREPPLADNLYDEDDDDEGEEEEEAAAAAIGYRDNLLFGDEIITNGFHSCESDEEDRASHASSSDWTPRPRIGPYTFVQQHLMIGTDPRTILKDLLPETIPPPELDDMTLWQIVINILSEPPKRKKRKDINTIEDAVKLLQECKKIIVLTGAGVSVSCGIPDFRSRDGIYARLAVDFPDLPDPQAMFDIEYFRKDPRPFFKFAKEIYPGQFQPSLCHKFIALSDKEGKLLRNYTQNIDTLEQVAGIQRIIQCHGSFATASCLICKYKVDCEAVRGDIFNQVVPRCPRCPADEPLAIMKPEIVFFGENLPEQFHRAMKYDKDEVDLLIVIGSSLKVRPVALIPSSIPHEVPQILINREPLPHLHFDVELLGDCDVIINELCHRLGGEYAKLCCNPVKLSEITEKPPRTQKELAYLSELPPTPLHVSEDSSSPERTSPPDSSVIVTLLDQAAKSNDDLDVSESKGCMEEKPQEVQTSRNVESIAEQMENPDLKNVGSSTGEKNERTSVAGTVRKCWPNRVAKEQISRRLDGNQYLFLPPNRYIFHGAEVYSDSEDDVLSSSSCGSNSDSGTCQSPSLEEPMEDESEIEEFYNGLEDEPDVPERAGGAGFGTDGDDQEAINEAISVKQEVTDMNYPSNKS
# [2] = molecular target: T1, NAD-dependent protein deacetylase sirtuin-1 (Homo sapiens); test: Inhibition of His6-tagged SIRT1 (unknown origin) expressed in Escherichia coli BL21 (DE3) deacetylation activity incubated for 30 mins in presence of NAD+; settings: dose 0.04-10 µM
# [3] = molecular target: T2, NAD-dependent protein deacetylase sirtuin-3, mitochondrial (Homo sapiens) (UniProt Q9NTG7); test: Binding affinity to His6-tagged/TEV fused SIRT3 (unknown origin) expressed in Escherichia coli BL21 (DE3) assessed as thermal stability at 90 uM using H3K18Ac as substrate incubated for 20 mins in presence of NAD+ by GloMelt thermal shift assay
# T2 sequence (whole entry): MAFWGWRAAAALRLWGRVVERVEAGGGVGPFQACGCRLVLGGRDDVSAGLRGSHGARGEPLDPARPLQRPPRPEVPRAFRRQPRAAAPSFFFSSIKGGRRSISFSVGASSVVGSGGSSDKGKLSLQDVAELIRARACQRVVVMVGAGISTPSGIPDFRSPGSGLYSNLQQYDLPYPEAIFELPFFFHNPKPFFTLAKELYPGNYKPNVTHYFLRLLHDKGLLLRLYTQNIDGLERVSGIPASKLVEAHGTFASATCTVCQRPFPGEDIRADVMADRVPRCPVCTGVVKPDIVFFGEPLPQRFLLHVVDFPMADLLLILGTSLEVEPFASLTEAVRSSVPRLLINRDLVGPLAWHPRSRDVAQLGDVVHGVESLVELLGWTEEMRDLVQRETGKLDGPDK
# Method in brief: (§1)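 SirT1 or SirT3 at 8 µM with 1 mM NAD⁺ and 0.25 mM H3K18ac; SirT2 at 16 µM with 1 mM NAD⁺ and 0.5 mM H4K16ac. Compound 90 µM, 20 min RT before dye addition and melting; ΔTm from melting curves.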
# [4] = molecular target: T1, NAD-dependent protein deacetylase sirtuin-1 (Homo sapiens); test: Binding affinity to His6-tagged SIRT1 (unknown origin) expressed in Escherichia coli BL21 (DE3) assessed as thermal stability at 90 uM using H3K18Ac as substrate incubated for 20 mins in presence of NAD+ by GloMelt thermal shift assay; method in brief: as §1
# [5] = molecular target: T3, NAD-dependent protein deacetylase sirtuin-2 (Homo sapiens) (UniProt Q8IXJ6); test: Binding affinity to His6-tagged/TEV fused SIRT2 (unknown origin) expressed in Escherichia coli BL21 (DE3) assessed as thermal stability at 90 uM using H4K16Ac as substrate incubated for 20 mins in presence of NAD+ by GloMelt thermal shift assay; method in brief: as §1
# T3 sequence (whole entry): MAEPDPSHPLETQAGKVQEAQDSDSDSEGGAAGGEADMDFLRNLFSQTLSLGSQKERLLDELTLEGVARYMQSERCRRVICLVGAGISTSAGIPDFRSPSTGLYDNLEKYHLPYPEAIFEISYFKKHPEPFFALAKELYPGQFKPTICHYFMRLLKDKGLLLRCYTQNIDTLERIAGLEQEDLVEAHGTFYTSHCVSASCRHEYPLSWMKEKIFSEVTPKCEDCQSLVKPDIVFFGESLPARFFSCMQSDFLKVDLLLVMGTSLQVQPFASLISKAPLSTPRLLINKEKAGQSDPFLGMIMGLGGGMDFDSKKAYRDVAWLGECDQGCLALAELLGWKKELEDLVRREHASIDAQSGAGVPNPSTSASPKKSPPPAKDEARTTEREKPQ
# [6] = molecular target: T1, NAD-dependent protein deacetylase sirtuin-1 (Homo sapiens); test: Inhibition of His6-tagged SIRT1 (unknown origin) expressed in Escherichia coli BL21 (DE3) at 1 uM using Fluor-de-Lys-Ac-Gly-Gly-Lys(ac)-AMC peptide as substrate incubated for 5 mins by fluorescence assay
# Method in brief: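 Conditions as the FLucK529ac deacetylase assay (100 nM SirT1, sirtuin buffer 2) but with 10 µM Ac-Gly-Gly-Lys(ac)-AMC substrate and inhibitors at 1 µM. Stopped with equal volume 2× trypsin (0.1 mg/mL); released coumarin read after 5 min RT, ex 355/em 460 nm.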
SMILES,Activity [1],inhibition [2],Activity [3],Activity [4],Activity [5],inhibition [6]
NC(=O)C1CCCc2c1[nH]c1ccc(Cl)cc21 (stereo unspecified),Active,Dose-Dependent Effect,–,–,–,–
N#Cc1ccccc1CN1CC(C(N)=O)Oc2ccccc21 (stereo in doubt; 4.27),–,–,inactive,Active,inactive,–
NC(=O)C1CN(Cc2ccc3nonc3c2)c2ccccc2O1 (stereo unspecified),Active,Dose-Dependent Effect,inactive,Active,inactive,inactive
